Drawing on ChEMBL document CHEMBL1268848, “Selenium-containing analogs of SAHA induce cytotoxicity in lung cancer cells” (Bioorg Med Chem Lett, 2010), this text covers IC50, inhibition and Activity for three molecules.

In one test the test system is NCI-H522. The test can be described thus: Cytotoxicity against human NCI-H522 by SRB assay. Format: functional, cell-based. The method in brief:
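SRB cytotoxicity assay after 24 h drug exposure. Cells grown in DMEM with 10% FBS and penicillin/streptomycin at 37 °C under 5% CO2. Compounds taken from 10 mM DMSO stocks and diluted in medium over 0.1–50 μM, final DMSO 0.2%, with DMSO-only controls. IC50 obtained by non-linear regression of dose-response curves.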
Background: Sulforhodamine B stains cellular protein and so reports cell mass.

In test [1] the target is RAC-alpha serine/threonine-protein kinase (Homo sapiens) (UniProt P31749). Kind of test: Inhibition of AKT phosphorylation in human A549 at 5 uM after 24 hrs by Western blot analysis. Format: functional. The method in brief:
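A549 cells treated 24 h with 5 μM compound, with DMSO controls. Lysed in Tris pH 7.4/NaCl/EDTA/EGTA/1% Triton X-100 buffer containing NaF, Na3VO4 and protease inhibitors, 10 min at 4°C, then cleared at 14,000 xg. 10 μg protein by BCA run on SDS-PAGE and blotted to PVDF. Probed with anti-pAKT and compared with pan-AKT.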

For test [2], the system named is A549. Kind of test: Induction of autophagy in human A549 cells assessed as increase in LC3II after 3 hrs relative to control. Format: functional, cell-based. The method in brief:
(§1)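 A549 cells given 5 μM compound, with DMSO-treated controls, and harvested at times from 0 to 24 h. Lysis buffer: 20 mM Tris pH 7.4, 150 mM NaCl, 1 mM EDTA/EGTA, 1% Triton X-100, NaF, Na3VO4 and protease inhibitors, 10 min at 4°C. 10 μg protein run on SDS-PAGE and immunoblotted for LC3B, with actin as loading reference.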

Test [3] relates to A549. The test can be described thus: Induction of autophagy in human A549 cells assessed as increase in LC3II after 24 hrs relative to control. Format: functional, cell-based. The method in brief: as §1
Test [4] has as its system A549. Kind of test: Cytotoxicity against human A549 cells by SRB assay. Format: functional, cell-based.
In the next test the test system is NCI-H2126. Kind of test: Cytotoxicity against human NCI-H2126 by SRB assay. Format: functional, cell-based.
The subject of another test is NCI-H1299. The test can be described thus: Cytotoxicity against human NCI-H1299 by SRB assay. Format: functional, cell-based.
The test system of the next test is NCI-H226. The test can be described thus: Cytotoxicity against human NCI-H226 by SRB assay. Format: functional, cell-based.
The subject of the next test is NCI-H460. Kind of test: Cytotoxicity against human NCI-H460 by SRB assay. Format: functional, cell-based.
For the next test, the system named is NCI-H23. Kind of test: Cytotoxicity against human NCI-H23 by SRB assay. Format: functional, cell-based.
Test [5] can be described thus: Cytotoxicity against human H441 by SRB assay. Format: functional. As to conditions: NCI-H441.
The species named for a further test is Homo sapiens. The following applies: at 5 µM.

Activity calls are given as the source filed them. The calls are words filed in the database; no cut-off is given here.

RAC-alpha serine/threonine-protein kinase (Homo sapiens), sequence (P31749 whole entry): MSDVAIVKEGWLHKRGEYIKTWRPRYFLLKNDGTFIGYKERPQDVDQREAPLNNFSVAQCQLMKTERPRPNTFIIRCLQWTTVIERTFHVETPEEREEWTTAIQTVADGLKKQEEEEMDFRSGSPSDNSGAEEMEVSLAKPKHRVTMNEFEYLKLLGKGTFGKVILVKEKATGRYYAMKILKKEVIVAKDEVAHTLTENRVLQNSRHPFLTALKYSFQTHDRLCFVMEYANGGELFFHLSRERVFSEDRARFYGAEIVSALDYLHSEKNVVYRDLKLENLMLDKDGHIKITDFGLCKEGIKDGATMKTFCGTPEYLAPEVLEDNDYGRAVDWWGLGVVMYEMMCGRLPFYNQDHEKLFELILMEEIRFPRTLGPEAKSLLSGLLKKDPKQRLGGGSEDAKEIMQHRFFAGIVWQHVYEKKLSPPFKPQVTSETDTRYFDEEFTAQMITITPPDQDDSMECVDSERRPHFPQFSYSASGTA

Regarding `O=C(CCCCCCC(=O)Nc1ccccc1)NO` [VORINOSTAT], the concentration for half-maximal inhibition (IC50) (commonly the point on the concentration scale where inhibition reaches its midpoint) with NCI-H522 was 0.832 µM. Moreover, the inhibition result in test [1] is “inactive”. The result in the test on A549 [2] was inactive.

`O=C(CCCCC[Se][Se]CCCCCC(=O)Nc1ccccc1)Nc1ccccc1`: the result in the test with A549 [3] and with A549 [2] was Active. In addition, the IC50 in the test on A549 [4] turned out to be 0.37 µM; in the test with NCI-H2126 it was 1.09 µM; with NCI-H1299, 0.438 µM; with NCI-H226 it was 1.73 µM; in the test with NCI-H460, 2.13 µM; in the test with NCI-H522, 0.188 µM. Moreover, the results for the IC50 (in the test on NCI-H23; in [5]) were 0.279 µM and 0.092 µM, respectively. For the same molecule, the inhibition result (in [1]; in the test filed under Homo sapiens) was “Active” each time.

`N#C[Se]CCCCCC(=O)Nc1ccccc1`: the result with A549 [3] and in the test on A549 [2] was Active. The IC50 is 0.653 µM in the test on A549 [4]; 0.928 µM in the test with NCI-H2126; 0.923 µM with NCI-H1299; 1.05 µM in the test with NCI-H226; 1.46 µM with NCI-H460; 0.779 µM in the test with NCI-H522. Also, the IC50 came to 0.271 µM with NCI-H23 and 0.449 µM in [5]. Besides, the inhibition entry (in test [1]; in the test listed under Homo sapiens) was “Active” in each case.
